Measured values reported in ChEMBL document CHEMBL3046415, “Improved microwave-mediated synthesis of 3-(3-aryl-1,2,4-oxadiazol-5-yl)propionic acids and their larvicidal and fungal growth inhibitory properties” (2009).
Active and inactive are the calls of the source. The rule behind the calls is not given here.

How the values were obtained:
Type in all cases: functional
Fusarium verticillioides [1] = assay: Antifungal activity against Fusarium verticillioides assessed as growth inhibition at 2 ug/ml after 72 hr by disk diffusion test
In short: (§1)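 Strains from a university mycology culture collection, grown on PDA at 28 °C for 8–15 d until plates were covered. Mycelial disks ([…]) were cut from colony edges and placed on test plates. Ethylene glycol served as negative control. Plates were incubated at 28 °C for up to 72 h in triplicate. Percent inhibition was calculated from reduction in growth diameter.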

Fusarium verticillioides [2] = assay: Antifungal activity against Fusarium verticillioides assessed as growth inhibition at 2 ug/ml after 48 hr by disk diffusion test; in short: as §1
Fusarium solani = assay: Antifungal activity against Fusarium solani assessed as growth inhibition at 2 ug/ml after 72 hr by disk diffusion test; settings: read-out: GI; in short: as §1
Fusarium decemcellulare = assay: Antifungal activity against Fusarium decemcellulare assessed as growth inhibition at 2 ug/ml after 72 hr by disk diffusion test; settings: read-out: GI; in short: as §1
Fusarium lateritium = assay: Antifungal activity against Fusarium lateritium assessed as growth inhibition at 2 ug/ml after 72 hr by disk diffusion test; settings: read-out: GI; in short: as §1

| SMILES | growth inhibition (GI) (Fusarium verticillioides [1]) | growth inhibition (GI) (Fusarium verticillioides [2]) | inhibition of growth at 2 µg/mL (Fusarium solani) [%] | inhibition of growth at 2 µg/mL (Fusarium decemcellulare) [%] | inhibition of growth at 2 µg/mL (Fusarium verticillioides [1]; read-out: GI) [%] | inhibition of growth at 2 µg/mL (Fusarium verticillioides [2]; read-out: GI) [%] | inhibition of growth at 2 µg/mL (Fusarium lateritium) [%] |
| --- | --- | --- | --- | --- | --- | --- | --- |
| O=C(O)CCc1nc(-c2ccc([N+](=O)[O-])cc2)no1 | inactive | Active |  |  |  |  |  |
| Cc1cccc(-c2noc(CCC(=O)O)n2)c1 | inactive | Active |  |  |  |  |  |
| O=C(O)CCc1nc(-c2ccc(Cl)cc2)no1 | inactive | Active | 59.7 | 66 |  |  |  |
| O=C(O)CCc1nc(-c2ccccc2)no1 |  |  |  |  | 52.8 | 52.8 |  |
| Cc1ccccc1-c1noc(CCC(=O)O)n1 | inactive | Active |  |  |  |  |  |
| Cc1ccc(-c2noc(CCC(=O)O)n2)cc1 | inactive | Active |  |  |  |  |  |
| O=C(O)CCc1nc(-c2ccc(F)cc2)no1 | inactive | Active |  |  |  |  | 43 |
| COc1ccc(-c2noc(CCC(=O)O)n2)cc1 | inactive | Active |  | 52.8 |  |  | 45.8 |
| O=C(O)CCc1nc(-c2ccc(Br)cc2)no1 | inactive | Active |  |  |  |  |  |
